In ChEMBL document CHEMBL4819008, “Design, synthesis, and evaluation of "dual-site"-binding diarylpyrimidines targeting both NNIBP and the NNRTI adjacent site of the HIV-1 reverse transcriptase” (Eur J Med Chem, 2021):

System: Human immunodeficiency virus 1
Assay: Antiviral activity against wild type HIV1 NL4-3 infected in human TZM-bl cells assessed as reduction in viral infection measured after 1 day by luciferase reporter gene assay based luminiscence assay
Type: functional, organism-based
Details: Human immunodeficiency virus 1, NL4-3, TZM-bl, 24 h
Outline: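 TZM-bl cells got a single-round infection with 800 TCID50 of NL4-3 at various compound concentrations, top concentration 100 ng/mL. Luminescence was read 1 day post-infection. EC50 is the concentration giving a 50% decrease in luciferase RLU versus control wells, determined in at least triplicate.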
For `Cc1cc(C#N)cc(C)c1Oc1nc(Nc2ccc(C#N)cc2)ncc1/C=C/C(=O)NC1CC1`, the EC50 was 5.1 nM. `Cc1cc(C#N)cc(C)c1Oc1nc(Nc2ccc(C#N)cc2)ncc1/C=C/C(=O)NC1CCN(C(=O)C(F)(F)F)CC1` gave an EC50 greater than 170 nM. For `Cc1cc(C#N)cc(C)c1Oc1nc(Nc2ccc(C#N)cc2)ncc1/C=C/C(=O)N1CCN(S(C)(=O)=O)CC1`, the EC50 was 13.8 nM. Compound `Cc1cc(C#N)cc(C)c1Oc1nc(Nc2ccc(C#N)cc2)ncc1/C=C/C(=O)N1CCOCC1` has an EC50 of 20 nM. `Cc1cc(C#N)cc(C)c1Oc1nc(Nc2ccc(C#N)cc2)ncc1SCC(=O)NCCCN1CCOCC1` showed an EC50 of 3.77 nM. Work on `Cc1cc(C#N)cc(C)c1Oc1nc(Nc2ccc(C#N)cc2)ncc1/C=C/C(=O)NCCN1CCN(S(C)(=O)=O)CC1` yielded an EC50 of 4.16 nM.

System: not listed separately
Assay: Cytotoxicity against human TZM-bl cells assessed as reduction in cell viability measured after 1 day by CytoTox-Glo assay
Type: cell-based
Details: not given
Outline: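 TZM-bl cells were cultured 1 day with various compound concentrations, in parallel with the antiviral assay, top concentration 100 ng/mL. Viable cells were measured by CytoTox-Glo. CC50 is the concentration causing a 50% reduction in cell viability.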
`Cc1cc(C#N)cc(C)c1Oc1nc(Nc2ccc(C#N)cc2)ncc1/C=C/C(=O)NC1CC1` showed a CC50 at 24 h greater than 221 nM. `Cc1cc(C#N)cc(C)c1Oc1nc(Nc2ccc(C#N)cc2)ncc1/C=C/C(=O)NC1CCN(C(=O)C(F)(F)F)CC1` showed a CC50 at 24 h greater than 170 nM. `Cc1cc(C#N)cc(C)c1Oc1nc(Nc2ccc(C#N)cc2)ncc1/C=C/C(=O)N1CCN(S(C)(=O)=O)CC1` gave a CC50 at 24 h greater than 179 nM. In the case of `Cc1cc(C#N)cc(C)c1Oc1nc(Nc2ccc(C#N)cc2)ncc1/C=C/C(=O)N1CCOCC1`, the CC50 at 24 h is reported as greater than 208 nM. `Cc1cc(C#N)cc(C)c1Oc1nc(Nc2ccc(C#N)cc2)ncc1SCC(=O)NCCCN1CCOCC1` showed a CC50 at 24 h greater than 179 nM. `Cc1cc(C#N)cc(C)c1Oc1nc(Nc2ccc(C#N)cc2)ncc1/C=C/C(=O)NCCN1CCN(S(C)(=O)=O)CC1` gave a CC50 at 24 h greater than 166 nM.

System: not listed separately
Assay: Selectivity index, ratio of CC50 for human TZM-bl cells to EC50 for wild type HIV1 NL4-3 infected in human TZM-bl cells
Type: toxicity, cell-based
Details: read-out: Ratio CC50/EC50
Outline: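 Selectivity index is CC50/EC50, with both values from the TZM-bl assays: NL4-3 single-round luciferase infection and CytoTox-Glo viability, each over 1 day.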
`Cc1cc(C#N)cc(C)c1Oc1nc(Nc2ccc(C#N)cc2)ncc1/C=C/C(=O)NC1CC1` showed a selectivity ratio greater than 44. `Cc1cc(C#N)cc(C)c1Oc1nc(Nc2ccc(C#N)cc2)ncc1/C=C/C(=O)NC1CCN(C(=O)C(F)(F)F)CC1` showed a selectivity ratio greater than 1. Work on `Cc1cc(C#N)cc(C)c1Oc1nc(Nc2ccc(C#N)cc2)ncc1/C=C/C(=O)N1CCN(S(C)(=O)=O)CC1` yielded a selectivity ratio greater than 13. In the case of `Cc1cc(C#N)cc(C)c1Oc1nc(Nc2ccc(C#N)cc2)ncc1/C=C/C(=O)N1CCOCC1`, the selectivity ratio is reported as greater than 10. `Cc1cc(C#N)cc(C)c1Oc1nc(Nc2ccc(C#N)cc2)ncc1SCC(=O)NCCCN1CCOCC1` showed a selectivity ratio greater than 48. `Cc1cc(C#N)cc(C)c1Oc1nc(Nc2ccc(C#N)cc2)ncc1/C=C/C(=O)NCCN1CCN(S(C)(=O)=O)CC1` gave a selectivity ratio greater than 40.

System: Human immunodeficiency virus 1
Assay: Antiviral activity against wild type HIV-1 3B infected in human MT4 cells assessed as inhibition of virus-induced cytopathic effect measured after 5 days by MTT assay
Type: functional, organism-based
Details: Human immunodeficiency virus 1, 3B, MT4, 120 h
Outline: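 MT-4 cells at 6 × 10^5 cells/mL were infected with virus stock at 100–300 CCID50 in the presence of serial 5-fold compound dilutions, in triplicate wells. Viability was read by MTT reduction 5 days after infection, with absorbance at 540 and 690 nm and the median OD of three wells used. EC50 is the concentration giving 50% protection from viral cytopathicity.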
With `Cc1cc(C#N)cc(C)c1Oc1nc(Nc2ccc(C#N)cc2)ncc1SCC(=O)NCCCN1CCOCC1` the EC50 was 3.7 nM. For `Cc1cc(C#N)cc(C)c1Oc1nc(Nc2ccc(C#N)cc2)ncc1/C=C/C(=O)NCCN1CCN(S(C)(=O)=O)CC1`, the EC50 was 6.1 nM.

System: not listed separately
Assay: Cytotoxicity against human MT4 cells assessed as reduction in cell viability measured after 5 days by MTT assay
Type: cell-based
Details: time 5 day
Outline: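 Mock-infected MT-4 cells (6 × 10^5 cells/mL) were run in parallel with the infected wells, under serial 5-fold compound dilutions in triplicate. MTT viability was read after 5 days and the median OD of three wells used. CC50 is the concentration that reduced OD540 of the mock-infected cells by 50%.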
`Cc1cc(C#N)cc(C)c1Oc1nc(Nc2ccc(C#N)cc2)ncc1SCC(=O)NCCCN1CCOCC1` gave a CC50 at 120 h of 24000 nM. For `Cc1cc(C#N)cc(C)c1Oc1nc(Nc2ccc(C#N)cc2)ncc1/C=C/C(=O)NCCN1CCN(S(C)(=O)=O)CC1`, the CC50 at 120 h was 5900 nM.

System: not listed separately
Assay: Selectivity index, ratio of CC50 for human MT4 cells to EC50 for wild type HIV-1 3B infected in human MT4 cells
Type: toxicity, cell-based
Details: read-out: Ratio CC50/EC50
In the case of `Cc1cc(C#N)cc(C)c1Oc1nc(Nc2ccc(C#N)cc2)ncc1SCC(=O)NCCCN1CCOCC1`, the selectivity ratio is reported as 6540. Work on `Cc1cc(C#N)cc(C)c1Oc1nc(Nc2ccc(C#N)cc2)ncc1/C=C/C(=O)NCCN1CCN(S(C)(=O)=O)CC1` yielded a selectivity ratio of 955.

System: Human immunodeficiency virus 1
Assay: Antiviral activity against HIV-1 harboring reverse transcriptase L100I mutant infected in human MT4 cells assessed as inhibition of virus induced cytopathic effect measured after 5 days by MTT assay
Type: functional, organism-based
Details: Human immunodeficiency virus 1, MT4, 120 h
Outline: (§1)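 MT-4 cells, exponentially growing, resuspended at 6 × 10^5 cells/mL and infected with the mutant HIV-1 stock at 100–300 CCID50. Compounds were added as 5-fold serial dilutions, in triplicate wells, alongside mock-infected wells. After 5 days, viability was read by MTT reduction at 540 and 690 nm using the median OD of three wells. EC50 is the concentration giving 50% protection from viral cytopathogenicity.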
For `Cc1cc(C#N)cc(C)c1Oc1nc(Nc2ccc(C#N)cc2)ncc1SCC(=O)NCCCN1CCOCC1`, the EC50 was 16.3 nM. `Cc1cc(C#N)cc(C)c1Oc1nc(Nc2ccc(C#N)cc2)ncc1/C=C/C(=O)NCCN1CCN(S(C)(=O)=O)CC1` gave an EC50 of 78.6 nM.

System: Human immunodeficiency virus 1
Assay: Antiviral activity against HIV-1 harboring reverse transcriptase K103N mutant infected in human MT4 cells assessed as inhibition of virus induced cytopathic effect measured after 5 days by MTT assay
Type: functional, organism-based
Details: Human immunodeficiency virus 1, MT4, 120 h
Outline: as §1
`Cc1cc(C#N)cc(C)c1Oc1nc(Nc2ccc(C#N)cc2)ncc1SCC(=O)NCCCN1CCOCC1` showed an EC50 of 2.2 nM. Compound `Cc1cc(C#N)cc(C)c1Oc1nc(Nc2ccc(C#N)cc2)ncc1/C=C/C(=O)NCCN1CCN(S(C)(=O)=O)CC1` has an EC50 of 8.7 nM.

System: Human immunodeficiency virus 1
Assay: Antiviral activity against HIV-1 harboring reverse transcriptase Y181C mutant infected in human MT4 cells assessed as inhibition of virus induced cytopathic effect measured after 5 days by MTT assay
Type: functional, organism-based
Details: Human immunodeficiency virus 1, MT4, 120 h
Outline: as §1
In the case of `Cc1cc(C#N)cc(C)c1Oc1nc(Nc2ccc(C#N)cc2)ncc1SCC(=O)NCCCN1CCOCC1`, the EC50 is reported as 19.1 nM. With `Cc1cc(C#N)cc(C)c1Oc1nc(Nc2ccc(C#N)cc2)ncc1/C=C/C(=O)NCCN1CCN(S(C)(=O)=O)CC1` the EC50 was 48.6 nM.

System: Human immunodeficiency virus 1
Assay: Antiviral activity against HIV-1 harboring reverse transcriptase Y188L mutant infected in human MT4 cells assessed as inhibition of virus induced cytopathic effect measured after 5 days by MTT assay
Type: functional, organism-based
Details: Human immunodeficiency virus 1, MT4, 120 h
Outline: as §1
In the case of `Cc1cc(C#N)cc(C)c1Oc1nc(Nc2ccc(C#N)cc2)ncc1SCC(=O)NCCCN1CCOCC1`, the EC50 is reported as 38.7 nM. For `Cc1cc(C#N)cc(C)c1Oc1nc(Nc2ccc(C#N)cc2)ncc1/C=C/C(=O)NCCN1CCN(S(C)(=O)=O)CC1`, the EC50 was 101 nM.

System: Human immunodeficiency virus 1
Assay: Antiviral activity against HIV-1 harboring reverse transcriptase E138K mutant infected in human MT4 cells assessed as inhibition of virus induced cytopathic effect measured after 5 days by MTT assay
Type: functional, organism-based
Details: Human immunodeficiency virus 1, MT4, 120 h
Outline: as §1
`Cc1cc(C#N)cc(C)c1Oc1nc(Nc2ccc(C#N)cc2)ncc1SCC(=O)NCCCN1CCOCC1` showed an EC50 of 37.3 nM. Compound `Cc1cc(C#N)cc(C)c1Oc1nc(Nc2ccc(C#N)cc2)ncc1/C=C/C(=O)NCCN1CCN(S(C)(=O)=O)CC1` has an EC50 of 20.9 nM.

System: Human immunodeficiency virus 1
Assay: Antiviral activity against HIV-1 harboring reverse transcriptase F227L/V106A mutant infected in human MT4 cells assessed as inhibition of virus induced cytopathic effect measured after 5 days by MTT assay
Type: functional, organism-based
Details: Human immunodeficiency virus 1, MT4, 120 h
Outline: as §1
With `Cc1cc(C#N)cc(C)c1Oc1nc(Nc2ccc(C#N)cc2)ncc1SCC(=O)NCCCN1CCOCC1` the EC50 was 182 nM. With `Cc1cc(C#N)cc(C)c1Oc1nc(Nc2ccc(C#N)cc2)ncc1/C=C/C(=O)NCCN1CCN(S(C)(=O)=O)CC1` the EC50 was 251 nM.

System: Human immunodeficiency virus 1
Assay: Antiviral activity against HIV-1 harboring reverse transcriptase RES056 mutant infected in human MT4 cells assessed as inhibition of virus induced cytopathic effect measured after 5 days by MTT assay
Type: functional, organism-based
Details: Human immunodeficiency virus 1, MT4, 120 h
Outline: as §1
Compound `Cc1cc(C#N)cc(C)c1Oc1nc(Nc2ccc(C#N)cc2)ncc1SCC(=O)NCCCN1CCOCC1` has an EC50 of 332 nM. `Cc1cc(C#N)cc(C)c1Oc1nc(Nc2ccc(C#N)cc2)ncc1/C=C/C(=O)NCCN1CCN(S(C)(=O)=O)CC1` gave an EC50 of 808 nM.

Target: Human immunodeficiency virus type 1 reverse transcriptase (Human immunodeficiency virus 1, UniProt Q72547)
Assay: Inhibition of HIV-1 reverse transcriptase assessed as reduction in biotin-dUTP incorporation into cDNA incubated for 1 hr with DIG-dUTP, biotin-dUTP and dTTP followed by transferring onto streptavidin-coated plate and measured after 1 hr by ELISA
Details: not given
Outline: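 Recombinant WT HIV-1 RT was tested with a Roche colorimetric kit. Enzyme, reconstituted template, DIG-dUTP, biotin-dUTP and dTTP were incubated 1 h at 37 °C in incubation buffer with or without inhibitor. The mix was then held 1 h at 37 °C on a streptavidin-coated plate, then anti-DIG-POD 1 h at 37 °C, then ABTS at 25 °C, and read at OD405.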
Work on `Cc1cc(C#N)cc(C)c1Oc1nc(Nc2ccc(C#N)cc2)ncc1SCC(=O)NCCCN1CCOCC1` yielded an IC50 of 35 nM.

System: not listed separately
Assay: Antiviral activity against HIV-2 ROD infected in human MT4 cells assessed as protection against virus-induced cytopathic effect measured after 5 days by MTT assay
Details: Human immunodeficiency virus 2, ISOLATE ROD, MT4, 120 h
For `Cc1cc(C#N)cc(C)c1Oc1nc(Nc2ccc(C#N)cc2)ncc1SCC(=O)NCCCN1CCOCC1`, the EC50 was greater than 24000 nM. Work on `Cc1cc(C#N)cc(C)c1Oc1nc(Nc2ccc(C#N)cc2)ncc1/C=C/C(=O)NCCN1CCN(S(C)(=O)=O)CC1` yielded an EC50 greater than 5860 nM.
